Measurements collected from several papers.
Compare with care: the assays were run in different laboratories.
Target: Angiopoietin-1 receptor (TEK, Homo sapiens, UniProt Q02763)

| Compound | test | setting | remaining binding [%] |
| --- | --- | --- | --- |
| CN(CCCC(F)(F)F)c1nccc(-c2cnn3ncccc23)n1 | binding | 1 µM | 100 |
| O=C(Nc1c[nH]nc1C(=O)NC1CCNCC1)c1cc(F)cc(F)c1 | binding, competition with immobilised ligand | 1 µM | 94 |
| O=C(NCc1ncc(C(F)(F)F)cc1Cl)c1ccc2c(c1)C1(CCS(=O)(=O)CC1)[C@H](C1CC1)N2S(=O)(=O)c1ccc(F)cc1 | cell-free assay, competition with immobilised ligand | 1 µM | 100 |
| CCN1CCN(Cc2ccc(C(=O)Nc3ccc(C)c(Oc4ccc5c(c4)CC(=O)N5)c3)cc2C(F)(F)F)CC1 | binding, competition with immobilised ligand | 1 µM | 100 |
| O=C(c1ccc(Nc2ncc(Cl)c(-c3cc4ccccc4s3)n2)cc1)N1CCC(N2CCCC2)CC1 | binding, competition with immobilised ligand | 1 µM | 19 |
| C[C@H]1CCN(c2nccc(-c3cnn4ncccc34)n2)C1 | binding | 1 µM | 82 |
| CCCOc1ccc([C@@H]2[C@@H](C(=O)O)[C@H](c3ccc4c(c3)OCO4)CN2CC(=O)Nc2c(CC)cccc2CC)cc1 | cell-free assay, competition with immobilised ligand | 1 µM | 86 |
| F[C@@H]1CCN(c2nccc(-c3cnn4ncccc34)n2)C1 | binding | 1 µM | 100 |
| C[C@@H]1CN(c2cc(-c3n[nH]c4ccc(OC5(C)CC5)cc34)ncn2)C[C@H](C)O1 | cell-free assay, competition with immobilised ligand | 0.1 µM | 100 |
| N[C@@H]1CCN(c2nccc(-c3cnn4ncccc34)n2)C1 | binding | 1 µM | 98 |
| C[C@@H](c1cccc(C#N)c1)n1cc(Cl)cc(C(N)=O)c1=N | cell-free assay, competition with immobilised ligand | 1 µM | 90 |
| CN(c1nccc(-c2cnn3ncccc23)n1)C1CC1 | binding | 1 µM | 100 |
| O=C1CCc2cc(Nc3cc(OC4CCOCC4)c([N+](=O)[O-])cc3Cl)ccc2N1 | cell-free assay, competition with immobilised ligand | 1 µM | 76 |
| COc1cnc(Nc2cccc(S(N)(=O)=O)c2)nc1N1CCN(c2ccccc2)C(=O)C1 | binding, competition with immobilised ligand | 1 µM | 100 |
| CC1CCCN1c1nccc(-c2cnn3ncccc23)n1 (stereo not shown) | binding | 1 µM | 98 |
| C[C@@H]1CN(c2ccc3ncc(-c4ccc5[nH]nc(C6CC6)c5c4)n3n2)C[C@H](C)O1 | binding, competition with immobilised ligand | 0.5 µM | 100 |
| CCS(=O)(=O)c1cc2cc(C[C@@](O)(CC(C)(C)c3ccc(F)cc3C(N)=O)C(F)(F)F)[nH]c2cn1 | cell-free assay, competition with immobilised ligand | 1 µM | 94 |
| CC(C)(C)c1ccc(-c2nc(CBr)nn2-c2cccc(O)c2)cc1 | cell-free assay, competition with immobilised ligand | 10 µM | 99 |
| O=C(NCCCN1CCOCC1)c1ccc(Nc2ncc(Cl)c(-c3ccc(Cl)s3)n2)cc1 | binding, competition with immobilised ligand | 1 µM | 47 |
| COc1ncc2cc3ccccc3nc2c1C#N | cell-free assay, competition with immobilised ligand | 5 µM | 88 |
| Nc1ncc2c(n1)-c1c([nH]c3ccc(C#CC4CC4)cc13)CCCC2 | binding, competition with immobilised ligand | 1 µM | 100 |
| C[C@H](NC(=O)c1cnc2n1[C@](C)(Cc1ccc(C#N)cc1)C(=O)N2c1cc(Cl)c(F)c(Cl)c1)C(=O)NC1(c2ccccn2)CC1 | cell-free assay, competition with immobilised ligand | 1 µM | 91 |
| Cc1cnc(Nc2ccc(C(=O)N3CCC(N4CCCC4)CC3)cc2)nc1-c1cc2ccccc2s1 | binding, competition with immobilised ligand | 1 µM | 11 |
| O=C(NCCCC1CCCCC1)c1ccc(CNC(=O)c2cnn(-c3ccccc3)c2C(F)(F)F)cc1 | cell-free assay, competition with immobilised ligand | 0.1 µM | 100 |
| N#Cc1ccccc1CSc1nnc2c(n1)[nH]c1ccccc12 | binding, competition with immobilised ligand | 10 µM | 100 |
